Test results reported in ChEMBL document CHEMBL4190254, “Synthesis of sulfamoylbenzamide derivatives as HBV capsid assembly effector” (Eur J Med Chem, 2017).

Key:
[1] = molecular target: Core antigen (Hepatitis B virus) (UniProt Q03732); experiment: Inhibition of capsid in HBV infected in human HepAD38 cells assessed as reduction in cccDNA formation by measuring reduction in HBe antigen secretion at 10 uM after 14 days by ELISA relative to control; assay type: cell-based
Procedure, shortened: (§1)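 HepAD38 cells, collagen-coated wells, DMEM/F12 with 10% heat-inactivated FBS. Tetracycline withdrawn 7 days to allow DNA synthesis and cccDNA formation; at day 7 tetracycline (0.3 μg/ml) plus compound re-added. Compound at 10 μM or 0.001–10 μM, medium and compound replenished every 5 days. Day-14 supernatant HBeAg by ELISA; EC50 by linear regression.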

[2] = tested on: CCRF-CEM; experiment: Cytotoxicity against human CEM cells by CellTiter 96 non-radioactive cell proliferation colorimetric assay; assay type: cell-based; conditions: ccrf-cem
Procedure, shortened: (§2)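 A CellTiter 96 colorimetric cell proliferation read-out was used in primary human PBM cells, CEM, Vero and HepG2 cells. CC50 is the concentration that inhibits cell growth by 50%.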

[3] = tested on: Vero; experiment: Cytotoxicity against African green monkey Vero cells by CellTiter 96 non-radioactive cell proliferation colorimetric assay; assay type: cell-based; conditions: chlorocebus sabaeus, vero; procedure, shortened: as §2
[4] = tested on: Hepatitis B virus; experiment: Antiviral activity against HBV infected in human HepAD38 cells assessed as reduction in viral replication by RT-PCR method; assay type: functional, organism-based
Procedure, shortened: (§3)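 HBV DNA replication in HepAD38 cells was quantified by RT-PCR following an earlier published method, with data relative to the untreated control. EC50 (50% inhibition of HBV DNA replication) was derived by linear regression. Values are the mean ± SD of two or three replicates from 2 independent experiments.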

[5] = tested on: PBMC; experiment: Cytotoxicity against human PBMC by CellTiter 96 non-radioactive cell proliferation colorimetric assay; assay type: cell-based; procedure, shortened: as §2
[6] = tested on: HepG2; experiment: Cytotoxicity against human HepG2 cells by CellTiter 96 non-radioactive cell proliferation colorimetric assay; assay type: cell-based; procedure, shortened: as §2
[7] = molecular target: Core antigen (Hepatitis B virus) (UniProt Q03732); experiment: (§4) Inhibition of capsid in HBV infected in human HepAD38 cells assessed as reduction in tetracycline-induced cccDNA formation by measuring reduction in HBe antigen secretion after 14 days by ELISA; assay type: cell-based; procedure, shortened: as §1
[8] = molecular target: Core antigen (Hepatitis B virus, UniProt Q03732); experiment: as §4; assay type: cell-based; procedure, shortened: as §1
[9] = tested on: Hepatitis B virus; experiment: Antiviral activity against HBV infected in human HepAD38 cells assessed as reduction in extracellular viral DNA level by RT-PCR method; assay type: functional, organism-based; procedure, shortened: as §3
[10] = tested on: Hepatitis B virus; experiment: Antiviral activity against HBV infected in human HepAD38 cells assessed as reduction in intracellular viral DNA level by RT-PCR method; assay type: functional, organism-based; procedure, shortened: as §3
[11] = tested on: Hepatitis B virus; experiment: Antiviral activity against HBV infected in human HepAD38 cells assessed as inhibition of viral replication at 10 uM by RT-PCR method relative to control; assay type: functional
Procedure, shortened: (§5)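 HBV DNA replication in HepAD38 cells was quantified by RT-PCR following an earlier published method. Each compound was tested at a single 10 μM concentration. Results are % inhibition ± SD relative to the untreated control.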

[12] = tested on: Hepatitis B virus; experiment: Antiviral activity against HBV infected in human HepAD38 cells assessed as reduction in intracellular viral DNA level at 10 uM by RT-PCR method relative to control; assay type: functional; set-up: scale not given: the % may be the effect or the level left
Procedure, shortened: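 HepAD38 cells; intracellular HBV DNA quantified by RT-PCR, expressed relative to untreated control; single-point inhibition given as percent at 10 μM, mean ± SD of two or three replicates from 2 independent experiments.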

[13] = tested on: Hepatitis B virus; experiment: Antiviral activity against HBV infected in human HepAD38 cells assessed as reduction in extracellular viral DNA level at 10 uM by RT-PCR method relative to control; assay type: functional; set-up: scale not given: the % may be the effect or the level left; procedure, shortened: as §5

Chain of Core antigen (Q03732 whole entry): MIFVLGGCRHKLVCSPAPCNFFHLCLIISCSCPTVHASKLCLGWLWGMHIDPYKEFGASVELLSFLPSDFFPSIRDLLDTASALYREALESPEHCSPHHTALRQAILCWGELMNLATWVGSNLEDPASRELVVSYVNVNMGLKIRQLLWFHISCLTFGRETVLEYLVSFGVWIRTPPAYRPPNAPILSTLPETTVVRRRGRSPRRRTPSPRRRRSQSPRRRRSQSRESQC
Chain of Core antigen (Hepatitis B virus) (Q03732 as listed by the source): as the sequence (Q03732 whole entry) above

Compound | inhibition [1] | CC50 [2] | CC50 [3] | EC50 [4] | EC90 [4] | CC50 [5] | CC50 [6] | EC90 [7] | EC50 [8] | EC50 [9] | EC90 [9] | EC50 [10] | EC90 [10] | inhibition at 10 µM [11] | Activity [12] | Activity [13]
O=C(Nc1ccc(F)c(F)c1)c1cc(NS(=O)(=O)C2CCCC2)ccc1F | 66% | 54.2 µM | 29.1 µM | 2.1 µM | 9.5 µM | > 100 µM | > 100 µM | > 10 µM | 6 µM | 2.1 µM | 9.5 µM | 0.3 µM | 3.6 µM |  |  | 
CC(C)OC(=O)[C@H](C)NS(=O)(=O)c1ccc(F)c(C(=O)Nc2ccc(F)c(F)c2)c1 |  | 31.1 µM | 13.1 µM | > 10 µM |  | > 100 µM | 45.5 µM |  |  |  |  |  |  |  |  | 
O=C(Nc1ccc(F)c(F)c1)c1cc(S(=O)(=O)NOC2CCCC2)ccc1F |  | 6.4 µM | 5.8 µM | 2.7 µM | > 10 µM | 13 µM | 26.4 µM |  |  |  |  |  |  | 82% |  | 
O=C1c2cc(S(=O)(=O)NC3CCCC3)ccc2CCN1c1ccc(F)c(F)c1 |  | > 100 µM | > 100 µM | > 10 µM |  | > 100 µM | > 100 µM |  |  |  |  |  |  |  |  | 
O=C1c2cc(S(=O)(=O)NC3CCCC3)ccc2CCCN1c1ccc(F)c(F)c1 |  | 50.6 µM | > 100 µM | > 10 µM |  | > 100 µM | > 100 µM |  |  |  |  |  |  |  |  | 
O=C(NC1(c2ccc(F)c(F)c2)CC1)c1cc(S(=O)(=O)NC2CCCC2)ccc1F |  | > 100 µM | 12.7 µM | > 10 µM |  | > 100 µM | > 100 µM |  |  |  |  |  |  |  |  | 
CC(NS(=O)(=O)c1ccc(F)c(C(=O)Nc2ccc(F)c(F)c2)c1)c1ccccc1 (stereo not drawn) |  | 3.6 µM | 68 µM | 7.7 µM | 9.3 µM | > 100 µM | > 100 µM |  |  |  |  |  |  |  |  | 
CC(C)(NS(=O)(=O)c1ccc(F)c(C(=O)Nc2ccc(F)c(F)c2)c1)c1ccccc1 |  | 3.8 µM | 39.4 µM | 6.8 µM | 9.6 µM | > 100 µM | 88.2 µM |  |  |  |  |  |  |  |  | 
CCOC(=O)C1=C(CN2CCOCC2)NC(c2nccs2)=NC1c1ccc(F)cc1Br (stereo not drawn) |  |  |  |  |  |  |  | 1.9 µM |  | 0.2 µM | 1 µM | < 0.01 µM | 0.05 µM |  | 82% | 
COC(=O)[C@H](Cc1ccccc1)NS(=O)(=O)c1ccc(F)c(C(=O)Nc2ccc(F)c(F)c2)c1 |  | 31.6 µM | > 100 µM | > 10 µM |  | > 100 µM | 76.8 µM |  |  |  |  |  |  |  |  | 
CCOC(=O)[C@H](CC(C)C)NS(=O)(=O)c1ccc(F)c(C(=O)Nc2ccc(F)c(F)c2)c1 |  | 10.8 µM | 39.1 µM | > 10 µM |  | 58.1 µM | > 100 µM |  |  |  |  |  |  |  |  | 
CN(C)S(=O)(=O)NS(=O)(=O)c1ccc(F)c(C(=O)Nc2ccc(F)c(F)c2)c1 |  | > 100 µM | > 100 µM | > 10 µM |  | > 100 µM | > 100 µM |  |  |  |  |  |  |  |  | 
CN(C1CCCC1)S(=O)(=O)c1ccc(F)c(C(=O)Nc2ccc(F)c(F)c2)c1 |  | 14.5 µM | 18.3 µM | 7.7 µM | ≥ 10 µM | 25.8 µM | 48.6 µM |  |  |  |  |  |  | 87% |  | 
O=C(Nc1cc(S(=O)(=O)NC2CCCC2)ccc1F)c1ccc(F)c(F)c1 |  | 13.6 µM | 87.5 µM | ≥ 10 µM |  | 81 µM | > 100 µM |  |  |  |  |  |  |  |  | 
CN(C1CCCC1)S(=O)(=O)c1ccc2c(c1)C(=O)N(c1ccc(F)c(F)c1)CCC2 |  | > 100 µM | > 100 µM | > 10 µM |  | > 100 µM | > 100 µM |  |  |  |  |  |  |  |  | 
O=C(Nc1ccc(F)c(F)c1)c1cc(S(=O)(=O)NS(=O)(=O)c2ccc(F)c(F)c2)ccc1F |  | > 100 µM | > 100 µM | > 10 µM |  | > 100 µM | > 100 µM |  |  |  |  |  |  |  |  | 
O=C(Nc1ccc(F)c(F)c1)c1cc(S(=O)(=O)N2CCC(F)(F)C2)ccc1F |  | 4.8 µM | 21.3 µM | 6.7 µM | > 10 µM | > 100 µM | > 100 µM |  |  |  |  |  |  | 83% |  | 
O=C(Nc1ccc(F)c(F)c1)c1cc(S(=O)(=O)N2CCC(F)(F)CC2)ccc1F |  | 10.3 µM | > 100 µM | 4.5 µM | 9.4 µM | > 100 µM | > 100 µM |  |  |  |  |  |  |  |  | 
O=C(Nc1ccc(F)c(F)c1)c1cc(S(=O)(=O)N2CCC3CCCCC32)ccc1F (stereo not drawn) |  | 22.9 µM | 30.7 µM | 4.6 µM | 10 µM | > 100 µM | > 100 µM |  |  |  |  |  |  |  |  | 
O=C(Nc1ccc(F)c(F)c1)c1cc(S(=O)(=O)N2CC(F)(F)C(F)(F)C2)ccc1F |  | ≤ 1 µM | 9 µM | 9.2 µM | > 10 µM | > 100 µM | > 100 µM |  |  |  |  |  |  | 59% |  | 
CS(=O)(=O)NS(=O)(=O)c1ccc(F)c(C(=O)Nc2ccc(F)c(F)c2)c1 |  | > 100 µM | > 100 µM | > 10 µM |  | > 100 µM | > 100 µM |  |  |  |  |  |  |  |  | 
O=C(Nc1ccc(F)c(F)c1)c1cc(S(=O)(=O)NS(=O)(=O)C2CC2)ccc1F |  | > 100 µM | > 100 µM | > 10 µM |  | > 100 µM | > 100 µM |  |  |  |  |  |  |  |  | 
CN(C1CCCC1)S(=O)(=O)c1ccc2c(c1)C(=O)N(c1ccc(F)c(F)c1)CC2 |  | 36 µM | > 100 µM | > 10 µM |  | 71.2 µM | > 100 µM |  |  |  |  |  |  |  |  | 
O=C(Nc1ccc(F)c(F)c1)c1cc(NS(=O)(=O)C2CC2)ccc1F | 61% | 11.8 µM | 30.7 µM | 6.9 µM | > 10 µM | 39.2 µM | 61.8 µM | > 10 µM | 5.5 µM | 6.9 µM | > 10 µM | 0.8 µM | 8.1 µM |  |  | 76%
O=C(Nc1ccc(F)c(F)c1)c1cc(S(=O)(=O)NC2CC2)ccc1F |  | 13.6 µM | 79.2 µM | 3.2 µM | 8.9 µM | 30.1 µM | 62.3 µM |  |  |  |  |  |  |  |  | 
O=C(Nc1ccc(F)c(F)c1)c1cc(NS(=O)(=O)C2CCCCC2)ccc1F | 67% | 74.5 µM | 6.4 µM | 3.7 µM | ≥ 10 µM | > 100 µM | 80.4 µM | > 10 µM | 9.7 µM | 3.7 µM | ≥ 10 µM | < 0.1 µM | 7.9 µM |  | 63% | 86%
C=C1[C@H](CO)[C@@H](O)C[C@@H]1n1cnc2c(=O)[nH]c(N)nc21.O | < 1% |  |  |  |  |  |  |  | > 10 µM | 0.0007 µM | 0.1 µM | ≤ 0.0001 µM | 0.009 µM |  | 53% | 
O=C(Nc1ccc(F)c(F)c1)c1cc(S(=O)(=O)N2CCCC2=O)ccc1F |  | 37.8 µM | 39.6 µM | > 10 µM |  | > 100 µM | > 100 µM |  |  |  |  |  |  |  |  | 
